Measured values published in ChEMBL document CHEMBL4364261, “Positive Charge Patterning and Hydrophobicity of Membrane-Active Antimicrobial Peptides as Determinants of Activity, Toxicity, and Pharmacokinetic Stability” (J Med Chem, 2019).
Active and inactive are the calls of the source. The rule behind the calls is not given here.

Legend:
[1] = system: Pseudomonas aeruginosa; assay: Antibacterial activity against tobramycin-pretreated Pseudomonas aeruginosa isolate 214 measured after 20 hrs by microtiter dilution method; assay type: functional
In short: (§1)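 Mueller-Hinton broth microdilution; 2-fold serial dilutions of peptide from 0 to 50 μM incubated 20 h at 37 °C with 50 000 cfu/well from an overnight MHB culture. Bacterial growth read as background-subtracted OD600. MIC recorded as the peptide concentration at which growth is inhibited. P. aeruginosa isolates came from sputum of cystic fibrosis patients with infections persisting after inhaled tobramycin.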

[2] = Hemolytic activity in human RBC assessed as hemolysis at 320 to 640 uM measured after 1 hr; assay type: ADME, cell-based, Erythrocyte; settings: human red blood cells (erythrocytes), read-out: Activity
In short: (§2)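 Fresh human erythrocytes washed and resuspended in PBS to a final 4% (v/v). Incubated 1 h at 37 °C with 2-fold serial peptide dilutions from 0 to 640 μM. Supernatant absorbance at 540 nm; PBS taken as 0% and 1% Triton as 100% hemolysis. Standard deviation reported; one-way ANOVA applied.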

[3] = system: Pseudomonas aeruginosa; assay: Antibacterial activity against tobramycin-pretreated Pseudomonas aeruginosa isolate 287 measured after 20 hrs by microtiter dilution method; assay type: functional; in short: as §1
[4] = system: Pseudomonas aeruginosa; assay: Antibacterial activity against tobramycin-pretreated Pseudomonas aeruginosa isolate 380 after 20 hrs by microtiter dilution method; assay type: functional; in short: as §1
[5] = system: Pseudomonas aeruginosa; assay: Antibacterial activity against tobramycin-pretreated Pseudomonas aeruginosa isolate 330 after 20 hrs by microtiter dilution method; assay type: functional; in short: as §1
[6] = system: Escherichia coli; assay: Antibacterial activity against Escherichia coli K-12 measured after 20 hrs by microtiter dilution method; assay type: functional; settings: K-12, 20 h; in short: as §1
[7] = Hemolytic activity in human RBC assessed as hemolysis at 40 uM measured after 1 hr; assay type: ADME, cell-based, Erythrocyte; settings: human red blood cells (erythrocytes), read-out: Activity; in short: as §2
[8] = system: Pseudomonas aeruginosa; assay: Antibacterial activity against Pseudomonas aeruginosa PAO1 measured after 20 hrs by microtiter dilution method; assay type: functional; settings: PAO1, 20 h; in short: as §1
[9] = system: Escherichia coli; assay: Induction of terbium(3)-loaded Escherichia coli lipid extract liposome membrane disruption at 10 uM measured after 20 mins by fluorescence assay relative to control; assay type: cell membranes
[10] = system: Escherichia coli; assay: Binding affinity to Escherichia coli lipid extract liposome membrane at 10 uM by tryptophan fluorescence method; assay type: cell membranes
In short: (§3)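 Peptide at 10 μM in 10 mM Tris, 10 mM NaCl, pH 7.4, with 0.8 mg/mL E. coli total lipid extract or POPC liposomes, equilibrated overnight before recording. Trp excited at 280 nm, emission scanned 300–400 nm. After background subtraction, the wavelength of maximal emission was taken.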

[11] = system: Escherichia coli; assay: Binding affinity to Escherichia coli lipid extract liposome membrane at 10 uM by tryptophan fluorescence quenching method; assay type: cell membranes
In short: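 Acrylamide quenching of Trp; peptide 10 μM with 0.8 mg/mL E. coli lipid liposomes. Excitation at 295 nm, emission 310–400 nm. Read-out is the Stern–Volmer slope, with larger slopes meaning more quenching. At least two independent experiments, error given as standard deviation.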

[12] = Stability of the compound assessed as Engyodontium album PMSF-pretreated proteinase K-mediated compound hydrolysis at 20 uM incubated for 10 mins at 70 degC by coomassie blue staining-based NuPAGE analysis; assay type: ADME; settings: parengyodontium album, 1 h, in the assay text read “incubated for up to 1 hr at 37 degC” for “incubated for 10 mins at 70 degC”
In short: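 Reactions stopped with 5 mM PMSF; PMSF-preinhibited enzyme served as control. Samples heated 70 °C for 10 min and run on 12% Bis-Tris gels with Coomassie staining. Band density normalized to T0.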

[13] = system: Lipid bilayer; assay: Binding affinity to POPC membrane at 25 uM by CD spectroscopic analysis; assay type: ADME
In short: (§4)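 CD spectra of 25 μM peptide in 10 mM Tris, 10 mM NaCl, pH 7.4, with 2 mg/mL E. coli total lipid extract or POPC liposomes, equilibrated overnight. Helicity judged at 222 nm. Average of at least three independent experiments.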

[14] = system: Escherichia coli; assay: Binding affinity to Escherichia coli lipid extract liposome membrane at 25 uM by CD spectroscopic analysis; assay type: cell membranes; in short: as §4
[15] = system: Lipid bilayer; assay: Binding affinity to 11,12-BrPC-loaded POPC membrane at 10 uM by tryptophan fluorescence method; assay type: ADME
[16] = system: Lipid bilayer; assay: Binding affinity to POPC membrane at 10 uM by tryptophan fluorescence method; assay type: ADME; in short: as §3
[17] = system: Lipid bilayer; assay: Binding affinity to terbium(3)-loaded POPC membrane at 10 uM measured for 10 mins by fluorescence assay relative to control; assay type: ADME
In short: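 Tb3+-loaded liposomes, E. coli lipid or POPC, size-exclusion exchanged and diluted to 2.5% (v/v) in dipicolinic acid buffer, stirring. Peptide added at 10 μM. Tb3+ excited at 314 nm, emission at 544 nm recorded for 10 min. Liposome-only signal subtracted, normalized to a 0.1% Triton-lysed control as 100% disruption.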

| MIC [1] [µM] | MIC [3] [µM] | MIC [4] [µM] | MIC [5] [µM] | MIC [6] [µM] | MIC [8] [µM] | Activity [9] [%] | Activity [10] | Activity [11] | Stability [12] | Activity [13] | Activity [14] | Activity [15] | Activity [16] | Activity [17] [%] | Substance | hemolysis at 1 h, up to 640 µM [2] [%] | hemolysis at 1 h, 40 µM [7] [%] |
| --- | --- | --- | --- | --- | --- | --- | --- | --- | --- | --- | --- | --- | --- | --- | --- | --- | --- |
| > 50 | > 50 | > 50 | > 50 | 12.5 | 50 | 8 | Active | Active | Unstable | Not Active | Active |  |  |  | H-KAAKKFAKAWAKAFKAA-NH2 | < 1 | 0 |
| 3.1 | 3.1 | 6.3 | 6.3 | 1.6 | 3.1 | 40 |  | inactive |  | Active | Active | Active | Active | 25 to 70 | H-KALKKFLKAWAKLFKAL-NH2 | < 1 | 81 |
| 50 | 50 | > 50 | > 50 | 12.5 | 25 | 80 | Active |  | Unstable | Not Active | Active |  |  |  | H-KKAKAFAKAWAKAFKAA-NH2 | < 1 | 0 |
| 50 | > 50 | > 50 | > 50 | 25 | 50 | 80 | Active |  | Unstable | Not Active | Active |  |  |  | H-KKKAAFAKAWAKAFKAA-NH2 | < 1 | 0 |
| 3.1 | 3.1 | 3.1 | 6.3 | 3.1 | 3.1 | 40 |  |  |  | Active | Active |  | Active | 25 to 70 | H-KKKAAFLKLWAKLFKAL-NH2 |  | 100 |
| 50 | > 50 | 50 | > 50 | 12.5 | 50 |  | Active |  | Unstable | Not Active | Active |  |  |  | H-KKKKAAFAKAWAKAFAA-NH2 | < 1 | 0 |
| > 50 | > 50 | > 50 | > 50 | 12.5 | > 50 | 40 |  |  |  | Active | Active |  | Active | 25 to 70 | H-KKKKAAFLKLWLKLFAA-NH2 |  | 8 |
| 25 | 50 | 50 | 50 | 6.3 | 25 |  | Active |  | Stable | Not Active | Active |  |  |  | H-KKKKKAAFAKAWAAFAA-NH2 | < 1 | 0 |
| 6.3 | 6.3 | > 50 | 12.5 | 3.1 | 12.5 | 40 |  |  |  | Active | Active |  | Active | 25 to 70 | H-KKKKKALFLKLWAAFLA-NH2 |  | 49 |
| 50 | 25 | > 50 | > 50 | 12.5 | > 50 | 80 |  | Active |  | Active | Active | Not Active | Active | 4 to 8 | H-KKKKKKALFALWLAFLA-NH2 |  | 33 |
| 3.1 | 3.1 | 1.5 | 6.3 | 1.6 | 3.1 | 40 |  |  |  | Active | Active |  | Active | 25 to 70 | H-KKLKAFLKAWAKLFKAL-NH2 | < 1 | 89 |

| Substance | MIC [1] [µM] | MIC [3] [µM] | MIC [4] [µM] | MIC [5] [µM] | MIC [6] [µM] | MIC [8] [µM] | Activity [9] [%] | Activity [10] | Activity [11] | Stability [12] | Activity [13] | Activity [14] | Activity [15] | Activity [16] | Activity [17] [%] | hemolysis at 1 h, up to 640 µM [2] [%] | hemolysis at 1 h, 40 µM [7] [%] |
| --- | --- | --- | --- | --- | --- | --- | --- | --- | --- | --- | --- | --- | --- | --- | --- | --- | --- |
| H-KKKKKKAAFAAWAAFAA-NH2 | 3.1 | 3.1 | 12.5 | 25 | 1.6 | 12.5 | 35 | Active | Active | Stable | Not Active | Active |  |  |  | < 1 | 0 |
